pKi: −log10 of the molar value.
Target: T1, B2 bradykinin receptor (Homo sapiens, UniProt P30411)
T1 sequence (P30411 whole entry): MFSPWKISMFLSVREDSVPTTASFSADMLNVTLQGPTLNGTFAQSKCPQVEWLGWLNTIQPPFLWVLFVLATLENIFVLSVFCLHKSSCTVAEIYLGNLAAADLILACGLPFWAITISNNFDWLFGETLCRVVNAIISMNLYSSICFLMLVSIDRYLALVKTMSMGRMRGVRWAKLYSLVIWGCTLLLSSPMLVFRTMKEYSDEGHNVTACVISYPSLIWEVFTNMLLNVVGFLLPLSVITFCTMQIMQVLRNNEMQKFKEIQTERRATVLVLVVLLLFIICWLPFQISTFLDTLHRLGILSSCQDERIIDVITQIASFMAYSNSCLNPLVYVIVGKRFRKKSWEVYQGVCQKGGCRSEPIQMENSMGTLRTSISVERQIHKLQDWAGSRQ
Experiment: Antagonist activity at human bradykinin B2 receptor expressed in dhfr-deficient CHO cells assessed as inhibition of bradykinin-induced inositol monophosphate accumulation preincubated for 15 mins prior bradykinin induction measured after 40 mins by liquid scintillation spectrometry
Type: functional, cell-based
Conditions: read-out: pA2 (converted)
Summary of the method: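 CHOdhfr-/hB2R cells (1.8×10^5/well) plated overnight at 37 °C, labelled 24 h with myo-[3H]inositol (1 uCi/well). Antagonist pre-incubation 15 min, then BK 1×10^-11 to 1×10^-5 M for 40 min at 37 °C in Hepes pH 7.4 buffer with 25 mM LiCl. IP1 radioactivity by liquid scintillation. Agonist curves fitted for EC50; pA2 = log(CR−1) − log[antagonist].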

Kb [nM]	SMILES
0.794	Cc1cc(C)c2cccc(OCc3c(Cl)ccc(S(=O)(=O)NC4(C(=O)N5CCN(C(=O)CCCCC[N+](C)(C)C)CC5)CCOCC4)c3Cl)c2n1
3.16	Cc1cc(C)c2cccc(OCc3c(Cl)ccc(S(=O)(=O)NC4(C(=O)N5CC[N+](C)(CCCCCC[N+](C)(C)C)CC5)CCOCC4)c3Cl)c2n1
1.58	Cc1cc(C)c2cccc(OCc3c(Cl)ccc(S(=O)(=O)NC4(C(=O)N5CCC(CCC[N+](C)(C)C)CC5)CCOCC4)c3Cl)c2n1
2.51	Cc1cc(C)c2cccc(OCc3c(Cl)ccc(S(=O)(=O)NC4(C(=O)N5CC[N+](C)(CCCCC[N+](C)(C)C)CC5)CCOCC4)c3Cl)c2n1
3.98	Cc1cc(C)c2cccc(OCc3c(Cl)ccc(S(=O)(=O)NC4(C(=O)N5CCC(CC[N+](C)(C)C)CC5)CCOCC4)c3Cl)c2n1
3.98	Cc1cc(C)c2cccc(OCc3c(Cl)ccc(S(=O)(=O)NC4(C(=O)N5CCC(CCCC[N+](C)(C)C)CC5)CCOCC4)c3Cl)c2n1
0.794	Cc1cc(C)c2cccc(OCc3c(Cl)ccc(S(=O)(=O)NC4(C(=O)N5CCN(C(=O)C[N+](C)(C)C)CC5)CCOCC4)c3Cl)c2n1
1.58	Cc1cc(C)c2cccc(OCc3c(Cl)ccc(S(=O)(=O)NC4(C(=O)N5CC[N+]6(CCN(C)CC6)CC5)CCOCC4)c3Cl)c2n1

Target: T2, B2 bradykinin receptor (Homo sapiens) (UniProt P30411)
T2 sequence (whole entry): T1 sequence (P30411 whole entry)
Experiment: (§1) Reversible antagonist activity at human bradykinin B2 receptor expressed in dhfr-deficient CHO cells assessed as inhibition of bradykinin-induced inositol monophosphate accumulation at 3 uM preincubated for 15 mins prior bradykinin induction measured after 30 mins washout by liquid scintillation spectrometry
Type: functional, cell-based
Conditions: not given
Summary of the method: (§2)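 Washout in the IP accumulation assay in CHO/hB2R cells: antagonist (3 µM or 100 nM) pre-incubated 15 min, with medium then fully replaced every 15 min in washed cells. BK (2 nM) added and the reaction stopped after one hour; IP formed quantified. Expressed as % inhibition of time-matched BK responses in vehicle-pre-incubated cells.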

inhibition [%]	SMILES
6	Cc1cc(C)c2cccc(OCc3c(Cl)ccc(S(=O)(=O)NC4(C(=O)N5CCC(CCCC[N+](C)(C)C)CC5)CCOCC4)c3Cl)c2n1

Target: T2, B2 bradykinin receptor (Homo sapiens)
Experiment: as §1, with “15” for “30”
Type: functional, cell-based
Conditions: not given
Summary of the method: as §2

inhibition [%]	SMILES
23	Cc1cc(C)c2cccc(OCc3c(Cl)ccc(S(=O)(=O)NC4(C(=O)N5CCC(CCCC[N+](C)(C)C)CC5)CCOCC4)c3Cl)c2n1

Target: T3, B1 bradykinin receptor (Homo sapiens, UniProt P46663)
T3 sequence (P46663 whole entry): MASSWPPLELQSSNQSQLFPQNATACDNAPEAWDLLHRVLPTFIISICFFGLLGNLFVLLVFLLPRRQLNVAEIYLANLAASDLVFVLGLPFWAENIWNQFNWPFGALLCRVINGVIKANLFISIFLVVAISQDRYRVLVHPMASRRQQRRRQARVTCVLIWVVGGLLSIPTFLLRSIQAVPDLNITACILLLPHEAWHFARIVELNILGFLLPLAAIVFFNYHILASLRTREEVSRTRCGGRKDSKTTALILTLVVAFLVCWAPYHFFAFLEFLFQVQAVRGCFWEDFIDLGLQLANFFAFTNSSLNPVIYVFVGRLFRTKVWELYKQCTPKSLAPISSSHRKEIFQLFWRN
Experiment: Displacement of [3H][desArg9]Lys-Bradykinin from human bradykinin B1 receptor expressed in CHO cells
Type: cell-based
Conditions: not given

pKi	SMILES
< 5.00	Cc1cc(C)c2cccc(OCc3c(Cl)ccc(S(=O)(=O)NC4(C(=O)N5CCN(C(=O)CCCCC[N+](C)(C)C)CC5)CCOCC4)c3Cl)c2n1
< 5.00	Cc1cc(C)c2cccc(OCc3c(Cl)ccc(S(=O)(=O)NC4(C(=O)N5CC[N+](C)(CCCCCC[N+](C)(C)C)CC5)CCOCC4)c3Cl)c2n1
< 5.00	Cc1cc(C)c2cccc(OCc3c(Cl)ccc(S(=O)(=O)NC4(C(=O)N5CCC(CCC[N+](C)(C)C)CC5)CCOCC4)c3Cl)c2n1
< 5.00	Cc1cc(C)c2cccc(OCc3c(Cl)ccc(S(=O)(=O)NC4(C(=O)N5CC[N+](C)(CCCCC[N+](C)(C)C)CC5)CCOCC4)c3Cl)c2n1
< 5.00	Cc1cc(C)c2cccc(OCc3c(Cl)ccc(S(=O)(=O)NC4(C(=O)N5CCC(CC[N+](C)(C)C)CC5)CCOCC4)c3Cl)c2n1
< 5.00	Cc1cc(C)c2cccc(OCc3c(Cl)ccc(S(=O)(=O)NC4(C(=O)N5CCC(CCCC[N+](C)(C)C)CC5)CCOCC4)c3Cl)c2n1
< 5.00	Cc1cc(C)c2cccc(OCc3c(Cl)ccc(S(=O)(=O)NC4(C(=O)N5CCN(C(=O)C[N+](C)(C)C)CC5)CCOCC4)c3Cl)c2n1
< 5.00	Cc1cc(C)c2cccc(OCc3c(Cl)ccc(S(=O)(=O)NC4(C(=O)N5CC[N+]6(CCN(C)CC6)CC5)CCOCC4)c3Cl)c2n1

Target: T1, B2 bradykinin receptor
Experiment: Displacement of [3H]-Bradykinin from human bradykinin B2 receptor expressed in CHO cells membrane after 60 mins by scintillation counting
Type: cell membranes
Conditions: not given

pKi	SMILES
9.90	Cc1cc(C)c2cccc(OCc3c(Cl)ccc(S(=O)(=O)NC4(C(=O)N5CCN(C(=O)CCCCC[N+](C)(C)C)CC5)CCOCC4)c3Cl)c2n1
10.40	Cc1cc(C)c2cccc(OCc3c(Cl)ccc(S(=O)(=O)NC4(C(=O)N5CC[N+](C)(CCCCCC[N+](C)(C)C)CC5)CCOCC4)c3Cl)c2n1
9.30	Cc1cc(C)c2cccc(OCc3c(Cl)ccc(S(=O)(=O)NC4(C(=O)N5CCC(CCC[N+](C)(C)C)CC5)CCOCC4)c3Cl)c2n1
10.30	Cc1cc(C)c2cccc(OCc3c(Cl)ccc(S(=O)(=O)NC4(C(=O)N5CC[N+](C)(CCCCC[N+](C)(C)C)CC5)CCOCC4)c3Cl)c2n1
9.10	Cc1cc(C)c2cccc(OCc3c(Cl)ccc(S(=O)(=O)NC4(C(=O)N5CCC(CC[N+](C)(C)C)CC5)CCOCC4)c3Cl)c2n1
9.20	Cc1cc(C)c2cccc(OCc3c(Cl)ccc(S(=O)(=O)NC4(C(=O)N5CCC(CCCC[N+](C)(C)C)CC5)CCOCC4)c3Cl)c2n1
10.10	Cc1cc(C)c2cccc(OCc3c(Cl)ccc(S(=O)(=O)NC4(C(=O)N5CCN(C(=O)C[N+](C)(C)C)CC5)CCOCC4)c3Cl)c2n1
9.00	Cc1cc(C)c2cccc(OCc3c(Cl)ccc(S(=O)(=O)NC4(C(=O)N5CC[N+]6(CCN(C)CC6)CC5)CCOCC4)c3Cl)c2n1

Target: T2, B2 bradykinin receptor (Homo sapiens)
Experiment: as §1, with “45” for “30”
Type: functional, cell-based
Conditions: not given
Summary of the method: as §2

inhibition [%]	SMILES
-0	Cc1cc(C)c2cccc(OCc3c(Cl)ccc(S(=O)(=O)NC4(C(=O)N5CCC(CCCC[N+](C)(C)C)CC5)CCOCC4)c3Cl)c2n1

Reference: ChEMBL document CHEMBL1955756, “Design and synthesis of novel sulfonamide-containing bradykinin hB(2) receptor antagonists. Synthesis and structure-relationships of α,α-tetrahydropyranylglycine” (Bioorg Med Chem, 2012)
